Test results: PMC6474823 (Molecular cell, 2019)

Biological target: Hck^3D V284C (Homo sapiens, UniProt P08631, V276C)
Assay: Inhibitor IC50 determination, fluorescent SFK peptide kinase assay
Assay type: biochemical
Details: 1 mM ATP
Summary of the method: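 Kinase concentrations were set in the linear range by prior titration: Src3D WT or V284C at 7.5 nM, Hck3D WT or V284C at 5 nM. Kinase was incubated 30 min with test compound (30 μM top, 3-fold serial dilutions, 10 points) and 1 mM ATP in HEPES pH 7.5 buffer with MgCl2, EGTA, BSA, vanadate and BME. Then 20 μM pyrene-labelled SFK peptide was added for 2 h. Fluorescence was read at ex 344/em 405 nm, in triplicate.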

Sequence of Hck^3D V284C (P08631 81-526 V276C): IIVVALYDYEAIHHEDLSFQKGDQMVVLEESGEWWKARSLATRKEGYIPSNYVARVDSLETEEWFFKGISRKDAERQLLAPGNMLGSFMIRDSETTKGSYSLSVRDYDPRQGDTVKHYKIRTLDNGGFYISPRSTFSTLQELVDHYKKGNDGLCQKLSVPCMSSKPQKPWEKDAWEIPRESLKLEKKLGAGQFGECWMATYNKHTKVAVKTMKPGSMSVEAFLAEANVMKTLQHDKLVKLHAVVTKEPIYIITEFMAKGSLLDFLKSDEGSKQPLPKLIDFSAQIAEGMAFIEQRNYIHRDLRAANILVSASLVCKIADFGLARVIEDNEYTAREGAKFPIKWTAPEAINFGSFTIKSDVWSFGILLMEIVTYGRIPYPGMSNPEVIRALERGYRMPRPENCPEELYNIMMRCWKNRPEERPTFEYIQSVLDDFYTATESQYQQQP

Structure (SMILES) | inhibition of Hck V284C (IC50, Figure 4C)
COCCn1c(/C=C(/C#N)C(=O)NC(C)C)c(-c2ccc(Cl)cc2)c2c(N)ncnc21 [compound 1, (E)- & (Z)-3-(4-Amino-5-(4-chlorophenyl)-7-(2-methoxyethyl)-7H-pyrrolo[2,3-d]pyrimidin-6-yl)-2-cyano-N-isopropylacrylamide] | potently inhibited
COCCn1c(/C=C(/C#N)C(=O)NC(C)C)c(-c2ccc(Oc3ccccc3)cc2)c2c(N)ncnc21 [compound 2, (E)- & (Z)-3-(4-Amino-7-(2-methoxyethyl)-5-(4-phenoxyphenyl)-7H-pyrrolo[2,3-d]pyrimidin-6-yl)-2-cyano-N-isopropylacrylamide] | potently inhibited
